Results as given in ChEMBL document CHEMBL1268933, “Discovery of a vorapaxar analog with increased aqueous solubility” (Bioorg Med Chem Lett, 2010).
Converted amounts (≈) assume the structure as drawn. The source made the active and inactive calls. No cut-off for these calls is given here.

Assays:
[1] = target: T1, Proteinase-activated receptor 1 (Homo sapiens, UniProt P25116); experiment: Displacement of high affinity TRAP form human platelet PAR1
T1 sequence (P25116 whole entry): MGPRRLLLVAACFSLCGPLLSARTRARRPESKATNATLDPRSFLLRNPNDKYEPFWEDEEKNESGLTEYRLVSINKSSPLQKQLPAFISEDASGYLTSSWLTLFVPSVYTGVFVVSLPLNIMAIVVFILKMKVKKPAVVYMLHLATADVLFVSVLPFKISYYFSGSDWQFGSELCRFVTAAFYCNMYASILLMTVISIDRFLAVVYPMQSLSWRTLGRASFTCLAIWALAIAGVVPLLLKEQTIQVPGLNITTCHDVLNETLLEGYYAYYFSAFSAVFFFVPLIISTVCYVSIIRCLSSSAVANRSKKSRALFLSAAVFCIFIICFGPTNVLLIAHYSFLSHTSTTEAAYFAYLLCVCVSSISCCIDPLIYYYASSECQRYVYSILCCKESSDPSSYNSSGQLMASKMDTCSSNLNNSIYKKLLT
In short: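 Radioligand binding using human platelet membranes as PAR-1 source and tritiated haTRAP as radioligand; run in duplicate, compounds of high interest repeated n≥5 (SD 20%); Ki reported.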

[2] = Kinetic solubility of the compound; type: physicochemical
In short: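 Kinetic solubility: DMSO serial dilutions added to 10 mM phosphate buffer pH 7.4, equilibrated 30 min at room temperature; precipitate detected by nephelometry; solubility taken as highest concentration not scattering light.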

[3] = AUC in rat; type: ADME, organism-based; conditions: plasma
In short: (§1)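 High-throughput format rat pharmacokinetic screen; plasma AUC and Cmax determined.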

[4] = Equilibrium solubility of the compound after 24 hrs; type: physicochemical
[5] = Cmax in rat; type: ADME, organism-based; conditions: in vivo; in short: as §1
[6] = AUC (0 to 24 hrs) in monkey at 1 mg/kg, po; type: ADME, organism-based, Macaca mulatta; design: time < 24 hr, dose 1 mg/kg, route oral; conditions: rhesus monkey, plasma
[7] = target: T2, PXR (nuclear receptor subfamily 1 group I member 2) (Homo sapiens, UniProt O75469); experiment: Induction of human PXR at 10 uM
T2 sequence (O75469 whole entry): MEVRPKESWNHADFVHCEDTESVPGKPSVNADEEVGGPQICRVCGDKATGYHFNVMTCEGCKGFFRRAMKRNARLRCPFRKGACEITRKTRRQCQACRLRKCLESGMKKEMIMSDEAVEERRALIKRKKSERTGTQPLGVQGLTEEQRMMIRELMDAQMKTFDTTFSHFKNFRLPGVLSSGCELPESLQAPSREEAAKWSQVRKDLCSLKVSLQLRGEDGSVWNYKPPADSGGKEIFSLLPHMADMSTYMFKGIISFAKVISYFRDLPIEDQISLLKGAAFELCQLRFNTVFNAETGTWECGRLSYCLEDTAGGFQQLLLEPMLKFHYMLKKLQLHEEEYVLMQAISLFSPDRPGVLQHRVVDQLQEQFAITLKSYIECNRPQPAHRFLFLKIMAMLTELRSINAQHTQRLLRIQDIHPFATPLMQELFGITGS

[8] = AUC (0 to 24 hrs) in monkey at 0.1 mg/kg, po; type: ADME, organism-based, Macaca mulatta; design: time < 24 hr, dose 0.1 mg/kg, route oral; conditions: rhesus monkey, plasma
Cytochrome P450 2D6 = Cytochrome P450 2D6 (Homo sapiens, UniProt P10635); experiment: Inhibition of CYP2D6; type: ADME
In short: (§2)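 CYP3A4, CYP2D6, CYP2C9 and CYP2C19 inhibition tested under both co-incubation and pre-incubation conditions; IC50 determined.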

[9] = Cmax in monkey at 0.1 mg/kg, po; type: ADME, organism-based, Macaca mulatta; design: dose 0.1 mg/kg, route oral; conditions: rhesus monkey, in vivo
Cytochrome P450 2C9 = Cytochrome P450 2C9 (Homo sapiens, UniProt P11712); experiment: Inhibition of CYP2C9; type: ADME; in short: as §2
Platelet [10] = experiment: Ex-vivo inhibition of PAR1-mediated aggregation of high affinity TRAP-stimulated cynomolgus monkey platelet at 0.1 mg/kg, po administered as single dose measured after 24 hrs; type: functional; conditions: Macaca fascicularis
In short: (§3)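 Cynomolgus monkeys (n = 3) given single oral dose of 0.1 or 0.3 mg/kg; ex vivo haTRAP-induced platelet aggregation measured at time points out to 24 h.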

[11] = Permeability across human Caco-2 cell membrane; type: ADME, cell-based; conditions: read-out: permeability
[12] = Tmax in monkey at 1 mg/kg, po; type: ADME, organism-based, Macaca mulatta; design: dose 1 mg/kg, route oral; conditions: rhesus monkey, in vivo
Cytochrome P450 3A4 = Cytochrome P450 3A4 (Homo sapiens, UniProt P08684); experiment: Inhibition of CYP3A4; type: ADME; in short: as §2
[13] = Cmax in monkey at 1 mg/kg, po; type: ADME, organism-based, Macaca mulatta; design: dose 1 mg/kg, route oral; conditions: rhesus monkey, in vivo
Platelet [14] = experiment: Ex-vivo inhibition of PAR1-mediated aggregation of high affinity TRAP-stimulated cynomolgus monkey platelet at 0.1 mg/kg, po administered as single dose measured up to 6 hrs; type: functional, organism-based; design: dose 0.1 mg/kg; conditions: Macaca fascicularis; in short: as §3
[15] = Tmax in monkey at 0.1 mg/kg, po; type: ADME, organism-based, Macaca mulatta; design: dose 0.1 mg/kg, route oral; conditions: rhesus monkey, in vivo
Platelet [16] = experiment: Ex-vivo inhibition of PAR1-mediated aggregation of high affinity TRAP-stimulated cynomolgus monkey platelet at 0.3 mg/kg, po administered as single dose measured after 24 hrs; type: functional, organism-based; design: dose 0.3 mg/kg; conditions: Macaca fascicularis; in short: as §3
Rhesus monkey = experiment: Antithrombotic activity in monkey Folts model; type: functional, organism-based; conditions: Macaca mulatta
In short: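 Folts thrombosis model in anesthetized monkeys; escalating doses given intravenously in sequence to the same animal, alone or with ADP antagonist cangrelor; inhibition of cyclic flow reductions monitored.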

Cytochrome P450 2C19 = Cytochrome P450 2C19 (Homo sapiens, UniProt P33261); experiment: Inhibition of CYP2C19; type: ADME; in short: as §2
Sequence of Cytochrome P450 2C19 (P33261 whole entry): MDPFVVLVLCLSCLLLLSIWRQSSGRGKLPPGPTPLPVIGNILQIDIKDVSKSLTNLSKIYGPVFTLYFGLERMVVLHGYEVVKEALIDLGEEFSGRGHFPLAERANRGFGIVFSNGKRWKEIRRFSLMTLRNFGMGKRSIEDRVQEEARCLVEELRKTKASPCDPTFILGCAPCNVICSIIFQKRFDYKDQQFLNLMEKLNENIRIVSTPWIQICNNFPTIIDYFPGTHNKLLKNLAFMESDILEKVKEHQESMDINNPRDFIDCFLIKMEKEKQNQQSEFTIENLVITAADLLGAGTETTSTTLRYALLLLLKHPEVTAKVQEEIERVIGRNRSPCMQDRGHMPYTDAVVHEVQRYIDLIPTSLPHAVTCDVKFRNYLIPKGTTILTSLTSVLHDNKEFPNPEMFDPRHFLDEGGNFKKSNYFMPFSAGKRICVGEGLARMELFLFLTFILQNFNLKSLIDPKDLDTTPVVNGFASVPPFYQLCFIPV

Sequence of Cytochrome P450 2C9 (P11712 whole entry): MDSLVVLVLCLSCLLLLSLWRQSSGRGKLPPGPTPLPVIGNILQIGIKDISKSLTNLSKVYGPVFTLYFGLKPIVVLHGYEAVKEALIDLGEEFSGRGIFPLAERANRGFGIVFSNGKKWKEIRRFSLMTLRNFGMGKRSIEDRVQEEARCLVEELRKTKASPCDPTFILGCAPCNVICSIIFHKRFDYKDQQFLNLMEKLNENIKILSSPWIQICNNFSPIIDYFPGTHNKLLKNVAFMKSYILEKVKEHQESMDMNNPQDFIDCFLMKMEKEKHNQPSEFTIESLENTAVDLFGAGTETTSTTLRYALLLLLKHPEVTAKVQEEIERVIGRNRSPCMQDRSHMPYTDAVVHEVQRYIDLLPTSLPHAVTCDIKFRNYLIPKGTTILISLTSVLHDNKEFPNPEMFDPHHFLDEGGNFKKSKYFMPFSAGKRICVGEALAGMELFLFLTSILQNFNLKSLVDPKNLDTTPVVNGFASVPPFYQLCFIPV
Sequence of Cytochrome P450 3A4 (P08684 whole entry): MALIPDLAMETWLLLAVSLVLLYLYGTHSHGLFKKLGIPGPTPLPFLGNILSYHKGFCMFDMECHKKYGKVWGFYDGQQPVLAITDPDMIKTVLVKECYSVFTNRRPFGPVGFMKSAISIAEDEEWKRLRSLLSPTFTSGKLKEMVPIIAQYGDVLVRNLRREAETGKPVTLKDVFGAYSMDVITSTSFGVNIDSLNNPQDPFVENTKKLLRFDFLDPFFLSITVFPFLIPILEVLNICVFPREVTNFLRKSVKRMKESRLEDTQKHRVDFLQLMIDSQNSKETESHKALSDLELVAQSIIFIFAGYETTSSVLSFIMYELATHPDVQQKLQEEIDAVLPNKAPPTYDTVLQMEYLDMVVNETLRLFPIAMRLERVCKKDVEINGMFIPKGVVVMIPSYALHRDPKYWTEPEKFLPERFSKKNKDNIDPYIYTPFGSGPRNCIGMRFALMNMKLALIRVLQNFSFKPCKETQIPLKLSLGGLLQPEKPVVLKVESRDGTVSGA
Sequence of Cytochrome P450 2D6 (P10635 whole entry): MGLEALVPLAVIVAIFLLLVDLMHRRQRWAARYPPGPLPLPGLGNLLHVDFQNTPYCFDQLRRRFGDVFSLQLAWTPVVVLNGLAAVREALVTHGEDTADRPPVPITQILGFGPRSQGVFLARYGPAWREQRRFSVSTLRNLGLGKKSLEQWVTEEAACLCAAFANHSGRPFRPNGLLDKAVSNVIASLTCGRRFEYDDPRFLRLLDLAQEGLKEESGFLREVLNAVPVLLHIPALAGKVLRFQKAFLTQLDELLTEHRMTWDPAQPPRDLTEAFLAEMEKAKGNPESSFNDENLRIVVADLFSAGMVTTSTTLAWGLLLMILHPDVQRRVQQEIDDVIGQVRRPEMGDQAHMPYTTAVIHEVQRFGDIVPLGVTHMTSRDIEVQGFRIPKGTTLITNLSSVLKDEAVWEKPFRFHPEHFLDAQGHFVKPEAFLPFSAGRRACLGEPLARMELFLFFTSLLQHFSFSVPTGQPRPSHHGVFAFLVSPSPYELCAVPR

CCOC(=O)N[C@@H]1CC[C@@H]2[C@@H](C1)C[C@H]1C(=O)O[C@H](C)[C@H]1[C@H]2/C=C/c1ccc(-c2ccc(C)cn2)cn1
Ki [1]: 42 nM

CCOC(=O)N[C@@H]1CC[C@@H]2[C@@H](C1)C[C@H]1C(=O)O[C@H](C)[C@H]1[C@H]2/C=C/c1ccc(-c2ccncc2)cn1
Ki [1]: 250 nM

CCOC(=O)N[C@@H]1CC[C@@H]2[C@@H](C1)C[C@H]1C(=O)O[C@H](C)[C@H]1[C@H]2/C=C/c1ccc(-c2cccc(F)c2)cn1 [VORAPAXAR]
Ki [1]: 8 nM | solubility kinetic [2]: < 5 µM | AUC [3]: 3060 ng·h/mL | solubility thermodynamic at 24 h [4]: 2.8 µM (≈ 1.38 µg/mL) | Cmax [5]: 974 ng/mL

CCOC(=O)N[C@@H]1CC[C@@H]2[C@@H](C1)C[C@H]1C(=O)O[C@H](C)[C@H]1[C@H]2/C=C/c1ccc(-c2cc(C)ccn2)cn1
Ki [1]: 144 nM

CCOC(=O)N[C@@H]1CC[C@@H]2[C@@H](C1)C[C@H]1C(=O)O[C@H](C)[C@H]1[C@H]2/C=C/c1ccc(-c2nccs2)cn1
Ki [1]: 75 nM

CCOC(=O)N[C@@H]1CC[C@@H]2[C@@H](C1)C[C@H]1C(=O)O[C@H](C)[C@H]1[C@H]2/C=C/c1ccc(-c2cccc(OC)c2)cn1
Ki [1]: 12 nM | solubility kinetic [2]: < 5 µM | AUC [3]: 319 ng·h/mL | Cmax [5]: 368 ng/mL

CCOC(=O)N[C@@H]1CC[C@@H]2[C@@H](C1)C[C@H]1C(=O)O[C@H](C)[C@H]1[C@H]2/C=C/c1ccc(-c2cncnc2)cn1
Ki [1]: 337 nM

CCOC(=O)N[C@@H]1CC[C@@H]2[C@@H](C1)C[C@H]1C(=O)O[C@H](C)[C@H]1[C@H]2/C=C/c1ccc(-c2ccoc2)cn1
Ki [1]: 61 nM | solubility kinetic [2]: 12 µM (≈ 5.57 µg/mL)

CCOC(=O)N[C@@H]1CC[C@@H]2[C@@H](C1)C[C@H]1C(=O)O[C@H](C)[C@H]1[C@H]2/C=C/c1ccc(-c2ccccn2)cn1
AUC(0-t) at 24 h [6]: 2520 ng·h/mL | Ki [1]: 19 nM | solubility kinetic [2]: 75 µM (≈ 35.7 µg/mL) | induction at 10 µM [7]: 0.13% | AUC(0-t) at 24 h [8]: 50 ng·h/mL | IC50 (Cytochrome P450 2D6): > 30000 nM | AUC [3]: 10100 ng·h/mL | Cmax [9]: 16 ng/mL | solubility thermodynamic at 24 h [4]: 67 µM (≈ 31.9 µg/mL) | IC50 (Cytochrome P450 2C9): > 30000 nM | inhibition in vivo at 0.1 mg/kg (Platelet [10]): 70% | Papp [11]: 28.3 ×10⁻⁶ cm/s | Tmax [12]: 30 min | IC50 (Cytochrome P450 3A4): > 30000 nM | Cmax [13]: 236 ng/mL | inhibition (Platelet [14]): Active | Cmax [5]: 3070 ng/mL | Tmax [15]: 60 min | inhibition (Platelet [16]): Active | Activity (Rhesus monkey): Dose-dependent effect | IC50 (Cytochrome P450 2C19): > 30000 nM

CCOC(=O)N[C@@H]1CC[C@@H]2[C@@H](C1)C[C@H]1C(=O)O[C@H](C)[C@H]1[C@H]2/C=C/c1ccc(-c2cccnc2)cn1
Ki [1]: 240 nM

CCOC(=O)N[C@@H]1CC[C@@H]2[C@@H](C1)C[C@H]1C(=O)O[C@H](C)[C@H]1[C@H]2/C=C/c1ccc(-c2ccccc2C#N)cn1
Ki [1]: 15 nM | solubility kinetic [2]: 12 µM (≈ 6 µg/mL) | AUC [3]: 5220 ng·h/mL | Cmax [5]: 1570 ng/mL
